# Measurements from ChEMBL document CHEMBL4513216, “Probing the Open Global Health Chemical Diversity Library for Multistage-Active Starting Points for Next-Generation Antimalarials” (ACS Infect Dis, 2020).
# Assay: Toxicity liver stage against HepG2, at 10uM
# Format: cell-based
# Parameters: test concentration 10 uM, cell line HepG2-A16-CD81EGFP
# Settings: human, HepG2-A16-CD81EGFP cells; read-out: INHIBITION
# Summary of the method: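 Uninfected HepG2-A16-CD81EGFP cells, 3 × 10^3 per well, 1536-well, plated on prespotted compound at 10 μM final, parasite-free screening media added to match infected plates; puromycin 10 μM positive, DMSO 0.5% negative; run in parallel with 48 h PbLuc assay at 37 °C, 5% CO2; viability by CellTiter-Glo luminescence, normalized to controls.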
row,SMILES,cytotoxicity at 10 µM
1,CN(Cc1ccccc1)CC1CC2(CO1)CN(c1nncs1)C2 (stereo not given),13.7%
2,c1ccc(NCc2cn3c(n2)CN(Cc2nccs2)CC3)nc1,10.4%
3,CC(O)CNC(=O)CCc1nc2ncccc2[nH]1 (stereo not given),-3.5%
4,COc1ccc(C(=O)NCCCn2ccnc2)c(OC)n1,4.99%
5,CCC(=O)Nc1c(C)nn(COc2cccc(F)c2)c1C,7.77%
6,CCn1cc(CN(C)S(=O)(=O)c2ccc(C(C)C)cc2)cn1,20.1%
7,CSc1nc2ccsc2c(=O)n1CC(=O)N(C)C1CCCCC1,0.773%
8,c1cc(-c2nn3c(CN4CCOCC4)nnc3s2)ccn1,11%
9,COc1c(CC2CC(CO)=NO2)c(Br)c2c(c1OC)OCO2 (stereo not given),-1.43%
10,CN1CCC(Cc2cnc(CNC(=O)Cc3cccc(F)c3)cn2)CC1,-2.67%
11,C=Cn1cc(CN2CCN(CC3(c4ccccc4)CC3)CC2)c(C)n1,1.78%
12,CS(=O)(=O)N1CCCC(Cc2cnc(Br)cn2)C1 (stereo not given),17.3%
13,O=C1Nc2ccccc2CC12CCCN2Cc1ccc(C(F)(F)F)cc1 (stereo not given),30.2%
14,CC(C)c1cc(Br)ccc1NC(=O)NC(C)(CO)CO,9.83%
15,CN(CC(C)(CO)CO)C(=O)Nc1cc(Cl)cc(Cl)c1,0.0988%
16,CC(CO)NS(=O)(=O)c1cccc(C(C)C)c1 (stereo not given),-20%
17,CC(C)(CNC(=O)C1(c2cccc(Br)c2)CCOCC1)C(=O)O,2.9%
18,Cc1noc(C)c1CN(C)C(=O)C1CCCc2ccccc21 (stereo not given),2.45%
19,CN1CCC(NC(=O)c2cc(F)cc(Cl)c2O)C1=O (stereo not given),3.09%
20,COc1cc(NCCNC(=O)c2cscc2C)cc(OC)c1,1.6%
21,Cc1occc1C(=O)NCC(=O)N(C)CCCOc1ccc(F)cc1,-41.9%
22,O=C(NCc1nncn1C1CC1)C1(c2ccc(F)cc2)CCOCC1,-10.4%
23,N#Cc1c(Cl)nsc1NCc1ccc(N2CCCC(C(N)=O)C2)cc1 (stereo not given),-9.65%
24,COc1c(CNCc2ccccc2-n2ccnc2)c(C)nn1C,18.7%
25,Cc1cccc(NC(=O)CN(C)C(=O)c2ccc(OC(C)C)nc2)n1,-8.99%
26,CC(C)Oc1ncc(C(=O)N2CCC(N(C)C)CC2)cc1Cl,-4.09%
27,COc1ccc(CNC(=O)NCC(=O)NC2CC2)c(C(F)(F)F)c1,6.41%

row,SMILES,cytotoxicity at 10 µM
1,CN(CC(=O)N1CCCC1c1ccccn1)Cc1ccccc1 (stereo not given),-0.51%
2,CCc1cc(CNC(=O)Nc2cc(F)ccc2N2CCCCC2)on1,-18.9%
3,O=C(CN1CCSC2(CCCCC2)C1)NCC(F)(F)F,-6.4%
4,Cc1cccc(-c2nnc(C(C)N3CCn4c(C)nnc4C3)o2)c1 (stereo not given),0.131%
5,Cc1csc(C(C#N)C(=O)NCc2cccnc2)n1 (stereo not given),9.6%
6,COCCNC(=O)CSc1nnc(OC(C)C)s1,-5.7%
7,O=C(Cc1ccccc1F)NCC1CCN(CCc2ccccc2)C1 (stereo not given),-43.5%
8,Cc1csc([C@@H]2C[C@@H]3CCN(Cc4cc(C)on4)C[C@H]3O2)n1,-106%
9,COCCN1CCC2(CC1)CC(c1cccnc1)C(=O)N2C (stereo not given),7.26%
10,Cc1cc(C(=O)NCC2OCCc3cn(CC4CC4)nc32)c(C)[nH]1 (stereo not given),3.42%
11,Cc1ccc(OC2(C(=O)NC(C)Cc3ccncc3)CCNCC2)cc1 (stereo not given),-9.89%
12,COC(=O)CNc1ccc(-c2nc(Cc3ccc(OC)cc3)no2)cn1,1.06%
13,Cc1nccc(N[C@H]2CN(CCC(=O)NC3CCCC3)C[C@@H]2C2CC2)n1,-4.57%
14,CCn1c(N)nc2cc(C(=O)N3Cc4ccccc4C3)cnc21,-8.51%
15,COCc1cn(CC2CCN(Cc3cc(C)[nH]n3)CC2)nn1,-2.44%
16,CN(C)CCN1CC(C(=O)NCc2cccc(-n3cccn3)c2)CC1=O (stereo not given),-0.0342%
17,COCc1c(C(=O)N2CCCC(C(=O)c3nccn3C)C2)noc1C (stereo not given),15.8%
18,CC(C)=CCN1CCN(Cc2cc(C)n[nH]2)CC1CCO (stereo not given),1.96%
19,COCCN(Cc1c(C)nn(C)c1C)C(=O)C1COc2ccccc2C1 (stereo not given),-3.87%
20,Cc1cc2[nH]c(=O)oc2cc1S(=O)(=O)N1C[C@@H](N(C)C)[C@H](C(C)C)C1,0.234%
21,CC(C)N(CCO)C(=O)C1CCC(=O)N(CCc2ccc(Cl)cc2)C1 (stereo not given),-8.27%
22,CC(C)(C)c1csc(CNC(=O)C2NCCc3[nH]cnc32)n1 (stereo not given),-2.65%
23,CN(CCCc1nccn1C)c1nccc(N2CCC(O)C2)n1 (stereo not given),10.2%
24,CCN1CC(CN(C)Cc2nc(-c3ccc(F)cc3F)oc2C)CC1=O (stereo not given),-6.64%
25,CN(Cc1cc2cc(F)ccc2[nH]1)C(=O)C1CC(=O)N(C2CCCC2)C1 (stereo not given),-3.26%
26,CSCCCN1C[C@H](NC(=O)c2cc(C3CC3)on2)[C@@H](C2CC2)C1,2.72%
27,Cc1ccc(OC2(C(=O)O)CCN(C(=O)c3cc(C)oc3C)CC2)cn1,0.0255%

row,SMILES,cytotoxicity at 10 µM
1,COc1ccc([C@@H]2CN(C(=O)CCc3cc(Cl)no3)C[C@H]2N(C)C)cc1,6.1%
2,CC(=O)Nc1ncc(S(=O)(=O)N2CCN(C3CCCCC3)CC2)s1,-4.5%
3,CC(C)c1nc(CN(C)C(=O)CNS(=O)(=O)c2cccs2)cs1,-6.46%
4,O=C(CN1CCCCCC1)NCc1cccnc1Oc1ccccc1,-11.1%
5,Cc1ccc(OCc2occc2C(=O)N2CC[C@H](CO)[C@@H](O)C2)cc1,14.3%
6,CC(C)C(=O)N1CCN(C(=O)c2cscn2)[C@H]2CS(=O)(=O)C[C@H]21,-7.15%
7,Cc1c[nH]c(CN(C)C(=O)c2cccc(CCC(C)(C)O)c2)n1,-6.85%
8,CNC(=O)c1cccc(C2CNCCN2C)c1 (stereo not given),2.91%
9,Cc1ccc(C)n1C(C)C(=O)N1CCCN(Cc2cscn2)CC1 (stereo not given),-8.36%
10,CCN(CC1CCOC1)C(=O)c1ccccc1N1CCOCC1 (stereo not given),-13.6%
11,CN(CCn1cccn1)S(=O)(=O)N1CCCC1c1ccco1 (stereo not given),-9.56%
12,Cc1cc(CC(=O)N(CC2CN(C)CCO2)c2nccs2)no1 (stereo not given),-7.49%
13,Cc1ccc(N2CCCC(NCc3cscn3)C2)nn1 (stereo not given),-7.2%
14,Cc1cc(C[C@@H]2CCC[C@H]2NCc2cc(C)c(O)c(C)c2)on1,3.37%
15,CN(Cc1cncnc1)[C@@H]1CN(C(=O)c2ccco2)[C@@H]2CCCO[C@H]12,-113%
16,CCc1ccc(CN2C[C@H](OCC(=O)N(C)C)[C@H]3COC[C@H]32)o1,2.46%
17,Cc1ccc(CN2CCc3c(CN4CCCC4)n[nH]c3C2)s1,4.41%
18,COCC(=O)N1CCC2(CC1)CC(COC)N(Cc1ccccn1)C2 (stereo not given),-101%
19,CN(C)C(=O)C1CCN(C2CCN(CC3CCC3)CC2)CC1,2.82%
20,c1csc(CN2C[C@H](OCC3CCOCC3)[C@H]3COC[C@H]32)n1,-3.76%
21,CN1CCO[C@@H]2CN(C(=O)Cc3cccs3)CC[C@@H]2C1,-103%
22,CCc1ncnc2c1CCN(Cc1ccc(OC)cc1)CC2,-0.00161%
23,c1ccc2c(c1)SCCC2NCc1ccc(N2CCOCC2)cc1 (stereo not given),-4.86%
24,Cc1noc(C)c1CN1CC[C@H]2O[C@@H](C(=O)N3CCCC3)CC[C@H]21,3.35%
25,CCc1nnc(SCC(=O)N2C[C@H]3CC[C@@H](C2)N(CC=C(C)C)C3)[nH]1,-6.18%
26,COCCNc1nc(C)nc2c1CCN(CC1CCC(N)CC1)CC2 (stereo not given),-2.84%
